Several values for one entry are separate records, joined by “and”; a condition that tells them apart may be missing. Equal values may be shown once. Read-outs that look alike come from different tables or passages of the source.
Assays:
[1] = target: ERK2 (Rattus norvegicus, UniProt P63086); test: in vitro radioactive kinase assay, Ets-1 phosphorylation by ERK2; type: biochemical; settings: 100 μM ATP /10mM Ets-1
Method in brief: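 Activated rat ERK2 (2 nM) was tested with His-Ets-1 (1–138) at 28–30 °C in HEPES pH 7.5 buffer with 11 mM MgCl2, BSA and 5% DMSO. Reactions were started with [γ-32P]ATP (10 or 100 μM).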

[2] = system: SF-295; test: cells; type: cell-based; settings: SF-295, 10^−5 M, 48 h
[3] = system: KM 12; test: cells; type: cell-based; settings: KM 12, 10^−5 M, 48 h
[4] = system: HL-60 (TB); test: cells; type: cell-based; settings: HL-60(TB), 10^−5 M, 48 h
[5] = system: OVCAR-3; test: cells; type: cell-based; settings: OVCAR-3, 10^−5 M, 48 h
[6] = system: SNB-75; test: cells; type: cell-based; settings: SNB-75, 10^−5 M, 48 h
[7] = system: SK-MEL-2; test: cells; type: cell-based; settings: SK-MEL-2, 10^−5 M, 48 h
[8] = system: SN12C; test: cells; type: cell-based; settings: 10^−5 M, 48 h
[9] = system: K-562; test: cells; type: cell-based; settings: K-562, 10^−5 M, 48 h
[10] = system: LOX IMVI; test: cells; type: cell-based; settings: 10^−5 M, 48 h
[11] = system: RPMI-8226; test: cells; type: cell-based; settings: RPMI-8226, 10^−5 M, 48 h
[12] = system: SK-MEL-28; test: cells; type: cell-based; settings: SK-MEL-28, 10^−5 M, 48 h
[13] = system: SK-OV-3; test: cells; type: cell-based; settings: SK-OV-3, 10^−5 M, 48 h
[14] = system: SF-268; test: cells; type: cell-based; settings: SF-268, 10^−5 M, 48 h
[15] = system: HOP-92; test: cells; type: cell-based; settings: HOP-92, 10^−5 M, 48 h
[16] = system: MDA-MB-468; test: cells; type: cell-based; settings: MDA-MB-468, 10^−5 M, 48 h
[17] = system: U251; test: cells; type: cell-based; settings: U251, 10^−5 M, 48 h
[18] = system: MDA-MB-435; test: cells; type: cell-based; settings: MDA-MB-435, 10^−5 M, 48 h
[19] = system: OVCAR-5; test: cells; type: cell-based; settings: OVCAR-5, 10^−5 M, 48 h
[20] = system: NCI-H460; test: cells; type: cell-based; settings: NCI-H460, 10^−5 M, 48 h
[21] = system: T-47D; test: cells; type: cell-based; settings: T-47D, 10^−5 M, 48 h
[22] = system: MALME-3M; test: cells; type: cell-based; settings: MALME-3M, 10^−5 M, 48 h
[23] = system: IGROV1; test: cells; type: cell-based; settings: IGROV1, 10^−5 M, 48 h
[24] = system: NCI-H23; test: cells; type: cell-based; settings: NCI-H23, 10^−5 M, 48 h
[25] = system: UO-31; test: cells; type: cell-based; settings: UO-31, 10^−5 M, 48 h
[26] = system: MCF7; test: cells; type: cell-based; settings: MCF7, 10^−5 M, 48 h
[27] = system: HT29; test: cells; type: cell-based; settings: HT29, 10^−5 M, 48 h
[28] = system: BT-549; test: cells; type: cell-based; settings: BT-549, 10^−5 M, 48 h
[29] = system: SK-MEL-5; test: cells; type: cell-based; settings: SK-MEL-5, 10^−5 M, 48 h
[30] = system: A549/ATCC; test: cells; type: cell-based; settings: A549/ATCC, 10^−5 M, 48 h
[31] = system: ACHN; test: cells; type: cell-based; settings: 10^−5 M, 48 h
[32] = system: UACC-62; test: cells; type: cell-based; settings: UACC-62, 10^−5 M, 48 h
[33] = system: MOLT-4; test: cells; type: cell-based; settings: MOLT-4, 10^−5 M, 48 h
[34] = system: RXF 393; test: cells; type: cell-based; settings: RXF 393, 10^−5 M, 48 h
[35] = system: NCI-H522; test: cells; type: cell-based; settings: NCI-H522, 10^−5 M, 48 h
[36] = system: CCRF-CEM; test: cells; type: cell-based; settings: 10^−5 M, 48 h
[37] = system: NCI-H322M; test: cells; type: cell-based; settings: 10^−5 M, 48 h
[38] = system: HCT-116; test: cells; type: cell-based; settings: HCT-116, 10^−5 M, 48 h
[39] = system: HOP-62; test: cells; type: cell-based; settings: HOP-62, 10^−5 M, 48 h
[40] = system: DU-145; test: cells; type: cell-based; settings: DU-145, 10^−5 M, 48 h
[41] = system: OVCAR-8; test: cells; type: cell-based; settings: OVCAR-8, 10^−5 M, 48 h
[42] = system: HCT-15; test: cells; type: cell-based; settings: HCT-15, 10^−5 M, 48 h
[43] = system: SR; test: cells; type: cell-based; settings: 10^−5 M, 48 h
[44] = system: HCC-2998; test: cells; type: cell-based; settings: HCC-2998, 10^−5 M, 48 h
[45] = system: NCI-H226; test: cells; type: cell-based; settings: NCI-H226, 10^−5 M, 48 h
[46] = system: SW-620; test: cells; type: cell-based; settings: SW-620, 10^−5 M, 48 h
[47] = system: PC-3; test: cells; type: cell-based; settings: PC-3, 10^−5 M, 48 h
[48] = system: SF-539; test: cells; type: cell-based; settings: SF-539, 10^−5 M, 48 h
[49] = system: SNB-19; test: cells; type: cell-based; settings: SNB-19, 10^−5 M, 48 h
[50] = system: NCI-60 panel of tumor cell lines; settings: for Average G%: average over tested NCI-60 cell lines, 10^−5 M (10 μM), 48 h
[51] = system: M14; test: cells; type: cell-based; settings: M14, 10^−5 M, 48 h
[52] = system: OVCAR-4; test: cells; type: cell-based; settings: OVCAR-4, 10^−5 M, 48 h
[53] = system: A498; test: NCI-60 SRB screen, Renal cancer; type: cell-based, human; settings: A498, 10^−5 M, 48 h
[54] = system: EKVX; test: NCI-60 SRB screen, Non-small cell lung cancer; type: cell-based, human; settings: 10^−5 M, 48 h
[55] = ERK2 IC50 at 100 μM ATP /10mM Ets-1, Table 4

Chain of ERK2 (P63086 whole entry): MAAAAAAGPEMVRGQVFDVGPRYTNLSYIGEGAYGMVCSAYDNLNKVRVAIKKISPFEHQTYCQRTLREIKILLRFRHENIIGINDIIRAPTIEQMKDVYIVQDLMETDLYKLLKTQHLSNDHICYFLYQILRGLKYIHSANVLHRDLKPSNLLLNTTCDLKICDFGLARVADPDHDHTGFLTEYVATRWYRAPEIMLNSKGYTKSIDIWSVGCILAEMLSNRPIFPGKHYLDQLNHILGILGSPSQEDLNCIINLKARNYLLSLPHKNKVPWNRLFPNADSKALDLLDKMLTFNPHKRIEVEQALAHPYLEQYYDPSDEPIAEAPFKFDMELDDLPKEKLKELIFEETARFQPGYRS

SMILES: Cc1ccc2[nH]c(=O)c3c4c(oc3c2c1)C(=O)c1ccccc1C4=O [3d, 2-Methylnaphtho[2′,3′:4,5]furo[3,2-c]quinoline-6,7,12(5H)-trione]
- IC50 [1, 55]: 59 ± 8.2 µM

SMILES: CCn1c(=O)c2c(=O)c3c4c(oc3oc2c2ccccc21)C(=O)c1ccccc1C4=O [5b, 5-Ethyl-5H-naphthalen[2″,3″:4′,5′]furo[3′,2′:4′,5,6]pyrano[3,2-c]quinoline-6,7,8,13-tetraone]
- Growth percent (G%) [2]: 95.07%
- Growth percent (G%) [3]: 86.61%
- Growth percent (G%) [4]: −18.8%
- Growth percent (G%) [5]: −16.31%
- Growth percent (G%) [6]: 119.73%
- Growth percent (G%) [7]: 79.89%
- Growth percent (G%) [8]: 106.07%
- Growth percent (G%) [9]: 28.57%
- IC50 ([1]; read-out: ERK2 IC50 at 100 μM ATP /10mM Ets-1, Table 4): 8.3 ± 1.5 µM
- Growth percent (G%) [10]: 32.39%
- Growth percent (G%) [11]: 33.49%
- Growth percent (G%) [12]: 106.96%
- Growth percent (G%) [13]: 102.05%
- Growth percent (G%) [14]: 84.32%
- Growth percent (G%) [15]: 50.81%
- Growth percent (G%) [16]: −9.96%
- Growth percent (G%) [17]: 57.67%
- Growth percent (G%) [18]: 95.88%
- Growth percent (G%) [19]: 117.77%
- Growth percent (G%) [20]: 83.68%
- Growth percent (G%) [21]: 85.06%
- Growth percent (G%) [22]: 112.5%
- Growth percent (G%) [23]: 68.31%
- Growth percent (G%) [24]: 66.79%
- Growth percent (G%) [25]: 112.5%
- Growth percent (G%) [26]: 92.37%
- Growth percent (G%) [27]: 63.02%
- Growth percent (G%) [28]: 93.67%
- Growth percent (G%) [29]: 67.42%
- Growth percent (G%) [30]: 82.36%
- Growth percent (G%) [31]: 79.61%
- Growth percent (G%) [32]: 63.95%
- Growth percent (G%) [33]: −24.49%
- Growth percent (G%) [34]: 72.63%
- Growth percent (G%) [35]: 65.5%
- Growth percent (G%) [36]: 2.47%
- Growth percent (G%) [37]: 97.72%
- Growth percent (G%) [38]: 34.6%
- Growth percent (G%) [39]: 80.29%
- Growth percent (G%) [40]: 42.4%
- Growth percent (G%) [41]: 10.25%
- Growth percent (G%) [42]: 79.63%
- Growth percent (G%) [43]: 80.76%
- Growth percent (G%) [44]: 100.59%
- Growth percent (G%) [45]: 99.44%
- Growth percent (G%) [46]: 73.47%
- Growth percent (G%) [47]: 81.82%
- Growth percent (G%) [48]: 89.92%
- Growth percent (G%) [49]: 90.17%
- Average G% [50]: 65.81%
- Growth percent (G%) [51]: 89.81%
- Growth percent (G%) [52]: −99.52%

SMILES: Cn1c(=O)c2c3c(oc2c2ccccc21)C(=O)c1ccccc1C3=O [3e, 5-Methylnaphtho[2′,3′:4,5]furo[3,2-c]quinoline-6,7,12(5H)-trione]
- Growth percent (G%) [3]: 91.54%
- Growth percent (G%) [5]: 21.58%
- Growth percent (G%) [6]: 64.39%
- Growth percent (G%) [7]: 92.64%
- Growth percent (G%) [8]: 81.84%
- Growth percent (G%) [9]: 68.79%
- IC50 [1, 55]: 21 ± 5.6 µM
- Growth percent (G%) [10]: 76.59%
- Growth percent (G%) [11]: 51.06%
- Growth percent (G%) [12]: 111.89%
- Growth percent (G%) [13]: 93.55%
- Growth percent (G%) [14]: 95.35%
- Growth percent (G%) [15]: 100.92%
- Growth percent (G%) [16]: −9.91%
- Growth percent (G%) [17]: 90.22%
- Growth percent (G%) [18]: 103.73%
- Growth percent (G%) [19]: 119.92%
- Growth percent (G%) [20]: 78.50%
- Growth percent (G%) [21]: 9.70%
- Growth percent (G%) [22]: 113.45%
- Growth percent (G%) [23]: 68.65%
- Growth percent (G%) [24]: 78.33%
- Growth percent (G%) [25]: 54.76%
- Growth percent (G%) [26]: 68.38%
- Growth percent (G%) [27]: 73.69%
- Growth percent (G%) [28]: 77.38%
- Growth percent (G%) [29]: 76.95%
- Growth percent (G%) [30]: 81.67%
- Growth percent (G%) [31]: 75.49%
- Growth percent (G%) [32]: 77.03%
- Growth percent (G%) [33]: 2.39%
- Growth percent (G%) [34]: 100.91%
- Growth percent (G%) [35]: 50.55%
- Growth percent (G%) [36]: 19.07%
- Growth percent (G%) [37]: 96.16%
- Growth percent (G%) [38]: 71.69%
- Growth percent (G%) [39]: 81.77%
- Growth percent (G%) [40]: 90.97%
- Growth percent (G%) [41]: 85.32%
- Growth percent (G%) [42]: 85.01%
- Growth percent (G%) [44]: 101.82%
- Growth percent (G%) [45]: 73.22%
- Growth percent (G%) [46]: 86.24%
- Growth percent (G%) [53]: 93.29%
- Growth percent (G%) [47]: 64.38%
- Growth percent (G%) [48]: 97.17%
- Growth percent (G%) [49]: 93.29%
- NCI Cytotoxicity Screening Average G% ([50]; Table 4, 10 μM one-dose screen): 74%
- Average G% [50]: 74% and 74.32%
- Growth percent (G%) [54]: 70.67%
- Growth percent (G%) [51]: 85.59%
- Growth percent (G%) [52]: 4.38%

SMILES: O=C1c2ccccc2C(=O)c2c1oc1c2c(=O)[nH]c2ccc(Br)cc21 [3c, 2-Bromonaphtho[2′,3′:4,5]furo[3,2-c]quinoline-6,7,12(5H)-trione]
- IC50 [1, 55]: > 100 µM

— paper PMC6543826 (Bioorganic chemistry, 2018)
